STAT3 inh: reduces IL-6 driven STAT3 reporter signal. U3A cells, IL-6 STAT3-luciferase reporter, luminescence; host cell line lacks STAT1. inhibition, % at 5.5 µM. 0.89% of 190,000 active. AID 862;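 active means inhibition above the mean inhibition across all screened compounds plus 3 SD, cut at about 44% in these data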;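 further: 0% = DMSO only wells and 100% = 100 µM nifuroxazide control wells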
STAT1 blocker: STAT1 signaling inhibition; NIH 3T3 STAT1-luciferase reporter, IFN-gamma, luminescence; inhibition, % at 5.5 µM; 0.35% of 200,000 active;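 active means inhibition above a set limit, the mean inhibition across all tested compounds plus 3 SD, cut at about 34% in these data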;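 further: 0% = IFN-gamma with DMSO and 100% = IFN-gamma with 300 µM nifuroxazide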
APP 5'UTR act: APP 5'UTR luciferase reporter activation; AID 1276; SH-SY5Y APP 5'UTR luciferase reporter, luminescence; zero percent = DMSO vehicle wells; activation, % at 2 µM; 1% of 190,000 active;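 active means activation above a set limit, based on mean plus 3 SD of controls, cut at about 140% in these data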
STAT3 activator: STAT3 signaling activation; U3A cells, IL-6 STAT3-luciferase reporter, luminescence; 100% = signal with IL-6 EC80 alone; 0.91% of 190,000 active; AID 871; activation (% of control), % at 5.6 µM;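 active means activation above the screen-wide mean of compound activation plus 3 SD, cut at about 130% in these data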;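 further: 0% = background luminescence of wells with medium and substrate only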
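Test system: Human STAT1-deficient U3A cells with stable STAT3-luciferase reporter | Also added: Interleukin-6, 33 ng/mL | Timing: Compound pre-incubation 1 h before IL-6, then 6 h stimulation at 37 °C | Technique: Luciferase reporter luminescence | Read-out: Percent of IL-6-only median luminescence | Benchmarks: IL-6-only wells as 100% reference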
NF-kB expr up: compounds increasing NF-kB expression in human neuronal cells; fold change at 12.5 µM; NF-kB reporter expression; hits give high values; 1.6% of 190,000 active; in the data active means fold change above about 3.3
STAT1 act: STAT1 signaling activation. NIH 3T3 STAT1-luciferase reporter, IFN-gamma, luminescence; 100% = IFN-gamma alone, no compound. activation (% of control), % at 5.5 µM. 2.6% of 200,000 active. AID 932;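 active means activation above the screen-wide mean activation plus 3 SD, cut at about 130% in these data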;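 further: raw ratio to IFN-gamma control signal so 100% means no change and 0% no light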
* marks the source's active call; other numbers are inactive results. Sampled rows, rich in hits. Any-hit rate of the full collection: about 5.1%.

For COc1cccc(C(=O)NC(=S)Nc2ccc(N(C)C)cc2)c1 the results were STAT3 inh -5, STAT1 blocker -31, APP 5'UTR act 67, STAT3 activator 106, NF-kB expr up 2.5 and STAT1 act 128.
Cc1ccc(Nc2nc(-c3sc(NC(=O)c4ccco4)nc3C)cs2)cc1 was read as STAT3 inh -34, STAT1 blocker -11, APP 5'UTR act 3, STAT3 activator 135*, NF-kB expr up 0.91 and STAT1 act 110.
For O=C(CSC1=Nc2ccccc2C2=NC(Cc3c[nH]c4ccccc34)C(=O)N12)NC1CCCCC1 (stereo unspecified) the results were STAT3 inh -26, STAT1 blocker -2, APP 5'UTR act 4, STAT3 activator 118, NF-kB expr up 0.55 and STAT1 act 102.
Cc1sc(=NC(=O)c2ccco2)n(C)c1-c1ccc(F)cc1 was read as STAT3 inh 26, STAT1 blocker -30, APP 5'UTR act 126, STAT3 activator 86, NF-kB expr up 3 and STAT1 act 127.
Screening CCC(C(=O)OCn1nnc2ccccc2c1=O)c1ccccc1 (stereo unspecified) returned STAT3 inh 8, STAT1 blocker 4, APP 5'UTR act 17, STAT3 activator 95, NF-kB expr up 0.96 and STAT1 act 96.
O=c1c2cc3c(cc2[nH]c(=S)n1C1CCN(Cc2ccccc2)CC1)OCO3 was read as STAT3 inh 6, STAT1 blocker 13, APP 5'UTR act -5, STAT3 activator 101, NF-kB expr up 1.1 and STAT1 act 88.
CCC(Sc1nc(-c2ccccc2)c(C#N)c(=O)[nH]1)C(=O)Nc1nnc(C)s1 (stereo unspecified) was read as STAT3 inh 21, STAT1 blocker 4, APP 5'UTR act 11, STAT3 activator 91, NF-kB expr up 1 and STAT1 act 97.
For O=C(Nc1ccc(S(=O)(=O)N2CCCCCC2)cc1)c1ccco1 the results were STAT3 inh -3, STAT1 blocker -15, APP 5'UTR act 26, STAT3 activator 106, NF-kB expr up 3.8* and STAT1 act 113.
Cc1ccc(NC(=O)C2CCN(S(=O)(=O)c3cccc4cccnc34)CC2)nc1 was read as STAT3 inh 1, STAT1 blocker 5, APP 5'UTR act 3, STAT3 activator 103, NF-kB expr up 0.5 and STAT1 act 95.
For CCNc1nc(N2CCCC2)nc(N2CCCC2)n1 the results were STAT3 inh -14, STAT1 blocker 16, APP 5'UTR act 1, STAT3 activator 114, NF-kB expr up 1.2 and STAT1 act 86.
O=C(NCc1ccc(F)cc1)c1cnn2ccccc12 was read as STAT3 inh 1, STAT1 blocker -35, APP 5'UTR act 55, STAT3 activator 103, NF-kB expr up 2.4 and STAT1 act 132*.
`CC(=O)/C(N=Nc1ccc2c(c1)OCO2)=C(\C)O` gave STAT3 inh -6, STAT1 blocker -43, APP 5'UTR act 37, STAT3 activator 108, NF-kB expr up 1.1 and STAT1 act 138*.
`Clc1ccc(-n2nnc(-c3cccnc3Cl)n2)cn1` gave STAT1 blocker -34, APP 5'UTR act 48, NF-kB expr up 1.8 and STAT1 act 134*.
`COc1ccc(NC(=O)c2ccc(-c3ccc([N+](=O)[O-])cc3)o2)cc1` gave STAT3 inh 4, STAT1 blocker -8, APP 5'UTR act 19, STAT3 activator 98, NF-kB expr up 1.1 and STAT1 act 108.
Screening COc1cc(/C=N/NC(=O)c2ccoc2C)ccc1O returned STAT3 inh 13, STAT1 blocker -42, APP 5'UTR act 72, STAT3 activator 88, NF-kB expr up 2.4 and STAT1 act 138*.
CCOC(=O)N1CCN(C(=O)c2ccc(NC(C)=O)cc2)CC1 was read as STAT3 inh 3, STAT1 blocker 5, APP 5'UTR act 1, STAT3 activator 101, NF-kB expr up 1.1 and STAT1 act 95.
For CC(C)(C)n1cnc2cc(NC(=O)c3cccs3)ccc21 the results were STAT3 inh 14, STAT1 blocker -47, APP 5'UTR act 54, STAT3 activator 89, NF-kB expr up 4* and STAT1 act 142*.
`Cc1ccc2oc(-c3ccco3)nc2c1` gave STAT3 inh 12, STAT1 blocker -42, APP 5'UTR act 54, STAT3 activator 90, NF-kB expr up 1.3 and STAT1 act 138*.
Screening CCc1ccccc1NC(=S)N(CCc1ccncc1)C(C)C returned STAT3 inh -1, STAT1 blocker -7, APP 5'UTR act 4, STAT3 activator 105, NF-kB expr up 0.97 and STAT1 act 104.
O=C(CN1C(=O)S/C(=C\C=C\c2ccccc2)C1=O)Nc1cccc(O)c1 was read as STAT3 inh -7, STAT1 blocker -33, APP 5'UTR act 16, STAT3 activator 109, NF-kB expr up 3.4* and STAT1 act 130*.
For C/C(=N/NC(=O)c1ccc2nc[nH]c2c1)c1cccs1 the results were STAT3 inh -5, STAT1 blocker -20, APP 5'UTR act 106, STAT3 activator 104, NF-kB expr up 2.8 and STAT1 act 118.
For Cc1ccc(-n2ncc3c(SCc4cccc(C)c4)ncnc32)cc1 the results were STAT3 inh -1, STAT1 blocker -5, APP 5'UTR act 36, STAT3 activator 100, NF-kB expr up 1.2 and STAT1 act 104.
C=CCn1c(N)c(C(=O)NCCC2=CCCCC2)sc1=S was read as STAT3 inh 8, STAT1 blocker -25, APP 5'UTR act 38, STAT3 activator 97, NF-kB expr up 1.5 and STAT1 act 123.
For COc1ccc(C2c3[nH]c4ccccc4c3CCN2Cc2ccoc2)c(F)c1 (stereo unspecified) the results were STAT3 inh -16, STAT1 blocker 1, APP 5'UTR act -5, STAT3 activator 118, NF-kB expr up 0.87 and STAT1 act 98.
Screening Cc1ccc(/C=C2\CCC(C3CCCC3)C2=O)cc1 (stereo unspecified) returned STAT3 inh -3, STAT1 blocker -2, APP 5'UTR act 157*, STAT3 activator 107, NF-kB expr up 1.6 and STAT1 act 102.
`O=C(Nc1ccc(NC(=O)c2ccccn2)cc1)C(=O)Nc1ccc2c(c1)OCCO2` gave STAT3 inh 13, STAT1 blocker -15, APP 5'UTR act -2, STAT3 activator 93, NF-kB expr up 0.95 and STAT1 act 116.
`CN(C)S(=O)(=O)c1ccc(C(=O)Nc2nc3ccccc3[nH]2)cc1` gave STAT3 inh 2, STAT1 blocker -51, APP 5'UTR act 101, STAT3 activator 100, NF-kB expr up 1.2 and STAT1 act 143*.
Screening O=[N+]([O-])c1ccc2c(c1)nc1n2CCCCC1 returned STAT3 inh 16, STAT1 blocker -30, APP 5'UTR act 14, STAT3 activator 92, NF-kB expr up 0.87 and STAT1 act 126.
`C/C(=N/NC(=O)c1cccs1)c1ccco1` gave STAT3 inh 5, STAT1 blocker -31, APP 5'UTR act 81, STAT3 activator 97, NF-kB expr up 2 and STAT1 act 128.

From PubChem BioAssay
